This is an account of results in ChEMBL document CHEMBL1212778, “Small-molecule inhibitors target Escherichia coli amyloid biogenesis and biofilm formation” (2009).

Activity calls are given as the source filed them. The calls are words filed in the database; no cut-off is given here.

The subject of test [1] is Escherichia coli. In words: Inhibition of curli protein biogenesis in Escherichia coli K-12 at 2.5 mM […] by polyacrylamide gel-shift assay. The format is functional, organism-based. The procedure, abridged: (§1)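 MC4100 was grown 48 h at 26 °C on YESCA agar containing compound at 0.1, 1.0 or 2.5 mM final, with a DMSO carrier control (3.6% v/v). Cells were resuspended in PBS to OD600 0.5 and curli were dissociated with HFIP or formic acid. CsgA, CsgB, CsgF and CsgG were detected by SDS-PAGE immunoblot with curli-specific antibodies. MC4100Δcsg served as negative control.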

Test [2] concerns Escherichia coli. In words: Inhibition of curli protein biogenesis in uropathogenic Escherichia coli UTI89 at 60 to 250 uM after 48 hrs by electron microscopy. The format is functional, organism-based. Put shortly:
(§2)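 UTI89 was inoculated from an overnight LB culture into YESCA broth containing compound and shaken at 100 rpm, 28 °C, for 48 h. Cells were pelleted, resuspended in PBS and normalized to OD600 0.5. Curli were dissolved with formic acid and analysed by curli-antibody immunoblot. Samples prepared the same way were also imaged by high-resolution EM.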

The test system of test [3] is Escherichia coli. Briefly: Inhibition of curli protein biogenesis in uropathogenic Escherichia coli UTI89 assessed as complete inhibition of biofilm formation in PVC wells at 200 uM after 48 hrs in YESCA broth medium by crystal violet staining. It is filed as functional, organism-based. Put shortly: (§3)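 UTI89 was grown 48 h in YESCA broth in PVC microtiter wells with compound. Wells were rinsed, stained with crystal violet and quantified. Percent inhibition is relative to no-compound controls included on each plate. Data are four experiments, with bars as s.d.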

The subject of test [4] is Escherichia coli. Briefly: Inhibition of […] in uropathogenic Escherichia coli UTI89 at 5 uM after 48 hrs in YESCA broth medium by congo red staining-based […]. It is filed as functional, organism-based. Put shortly:
(§4)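 Pellicle formation was scored visually in a 24-well plate assay. UTI89 was grown in Congo red-containing YESCA broth at 30 °C, with pellicles judged about 48 h after inoculation. DMSO carrier served as control.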

The test system of test [5] is Escherichia coli. Briefly: Inhibition of CsgG biogenesis in Escherichia coli K-12 at 2.5 mM after […] by polyacrylamide gel-shift assay. The format is functional, organism-based. The procedure, abridged:
as §1

Test [6] deals with Escherichia coli. Briefly: Inhibition of curli protein biogenesis in uropathogenic Escherichia coli UTI89 at 60 to 250 uM after 48 hrs in YESCA broth medium by polyacrylamide gel-shift assay. It is filed as functional, organism-based. Put shortly: as §2
Test [7] deals with Escherichia coli. Briefly: Antibacterial activity against Escherichia coli UTI89 at 400 uM after 24 hrs by spectrophotometry. It is filed as functional, organism-based.
The subject of test [8] is Escherichia coli. In words: Inhibition of curli protein biogenesis in uropathogenic Escherichia coli UTI89 assessed as complete inhibition of biofilm formation in PVC wells at 400 uM after 48 hrs in YESCA broth medium by crystal violet staining. The format is functional, organism-based. The procedure, abridged:
as §3

The subject of test [9] is Escherichia coli. In words: Inhibition of curli protein biogenesis in uropathogenic Escherichia coli UTI89 at 60 to 250 uM after 48 hrs in YESCA broth medium by polyacrylamide gel-shift assay.
The test system of test [10] is Escherichia coli. In words: Inhibition of CsgF biogenesis in Escherichia coli K-12 at 2.5 mM after […] by polyacrylamide gel-shift assay. The format is functional, organism-based. The procedure, abridged: as §1
Test [11] deals with Escherichia coli. In words: Inhibition of curli protein biogenesis in uropathogenic Escherichia coli UTI89 assessed as inhibition of biofilm formation in PVC wells at 100 uM after 48 hrs in YESCA broth medium by crystal violet staining. The format is functional. As to conditions: UTI89, 48 h. The procedure, abridged: as §3
Test [12] concerns Escherichia coli. Briefly: Inhibition of type 1 pili biogenesis in uropathogenic Escherichia coli UTI89 at 25 uM after 48 hrs in YESCA broth medium by […]. It is filed as functional, organism-based. The procedure, abridged: as §4
The target of test [13] is Major curlin subunit (Escherichia coli (strain K12)) (UniProt P28307). In words: Inhibition of CsgA polymerization in Escherichia coli K-12 at 125 uM after 24 hrs by thioflavin-T amyloid polymerization assay. Put shortly:
(§5)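 Freshly purified, soluble, unstructured C-terminal His6-CsgA (25 μM) was incubated with 25 μM ThT with or without compound. Fluorescence (excitation 438 nm, emission 495 nm) was followed over time at 60-min intervals. Soluble CsgA was confirmed by SDS-PAGE and anti-CsgA western blot, since polymerized CsgA is SDS-insoluble.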

The test system of test [14] is Escherichia coli. Briefly: Inhibition of type 1 pili biogenesis in uropathogenic Escherichia coli UTI89 at 5 to 15 uM after 48 hrs by congo red staining-based confocal microscopy. The format is functional, organism-based.
Test [15] addresses Major curlin subunit (Escherichia coli (strain K12)) (UniProt P28307). In words: Inhibition of CsgA polymerization in Escherichia coli K-12 at 25 uM after 24 hrs by thioflavin-T amyloid polymerization assay. Put shortly: as §5
The subject of test [16] is Escherichia coli. In words: Inhibition of type 1 pili biogenesis in uropathogenic Escherichia coli UTI89 at 5 to 15 uM after 48 hrs by SYTO83 staining-based confocal microscopy. The format is functional, organism-based.
Test [17] has as its system Escherichia coli. In words: Inhibition of type 1 pili biogenesis in uropathogenic Escherichia coli UTI89 at 5 to 15 uM after 48 hrs by calcofluor staining-based confocal microscopy. It is filed as functional, organism-based.
Test [18] concerns Escherichia coli. In words: Inhibition of type 1 pili biogenesis in uropathogenic Escherichia coli UTI89 assessed as complete inhibition of biofilm formation in PVC wells at 50 uM after 48 hrs in LB broth medium by crystal violet staining. The format is functional. The settings on record: UTI89, 48 h. Put shortly:
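UTI89 was grown 48 h in LB broth in PVC microtiter wells with compound; biofilm here is type 1 pili-dependent. Wells were rinsed and stained with crystal violet. Percent inhibition is relative to no-compound controls on each plate, from four experiments.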

In test [19] the test system is Escherichia coli. In words: Inhibition of curli protein biogenesis in uropathogenic Escherichia coli UTI89 assessed as inhibition of biofilm formation in PVC wells at 50 uM after 48 hrs in YESCA broth medium by crystal violet staining. It is filed as functional. As to conditions: UTI89, 48 h. Put shortly:
as §3

Test [20] concerns the target Major curlin subunit (Escherichia coli (strain K12)) (UniProt P28307). Briefly: Inhibition of CsgA polymerization in Escherichia coli K-12 at 10 uM after 24 hrs by thioflavin-T amyloid polymerization assay. Put shortly: as §5
In test [21] the test system is Escherichia coli. In words: Antibacterial activity against uropathogenic Escherichia coli UTI89 infected in C3H/HeN mouse assessed as reduction bacterial load in bladder at 250 uM after 6 hrs post-infection by punctate violet staining relative to control. It is filed as functional, Urinary bladder. Put shortly: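 UTI89 was grown under type 1 pili-inducing conditions with or without 250 μM compound, then resuspended in PBS to OD600 0.5. 50 μl (1–2 × 10^7 CFU) was instilled transurethrally into 7–8-week-old female C3H/HeN mice. At 6 hpi, bladders were homogenized and plated for CFU (16 h, 37 °C), or fixed and LacZ-stained to count IBCs. Two-tailed Mann-Whitney test.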

For test [22], the system named is Escherichia coli. Briefly: Inhibition of curli protein biogenesis in Escherichia coli K-12 at 1 mM after […] by polyacrylamide gel-shift assay. It is filed as functional, organism-based. Put shortly:
as §1

Test [23] relates to Escherichia coli. Briefly: Inhibition of type 1 pili biogenesis in uropathogenic Escherichia coli UTI89 at 500 uM after 48 hrs in YESCA broth medium by congo red staining-based confocal microscopy. As to conditions: in the assay text read “curli-dependent pellicle formation” for “type 1 pili biogenesis”. The format is functional, organism-based. Put shortly: as §4
The subject of test [24] is Escherichia coli. Briefly: Inhibition of curli protein biogenesis in uropathogenic Escherichia coli UTI89 assessed as complete inhibition of biofilm formation in PVC wells at 50 to 400 uM after 48 hrs in YESCA broth medium by crystal violet staining. The format is functional, organism-based. Put shortly: as §3

Major curlin subunit (Escherichia coli (strain K12)), sequence (P28307 whole entry): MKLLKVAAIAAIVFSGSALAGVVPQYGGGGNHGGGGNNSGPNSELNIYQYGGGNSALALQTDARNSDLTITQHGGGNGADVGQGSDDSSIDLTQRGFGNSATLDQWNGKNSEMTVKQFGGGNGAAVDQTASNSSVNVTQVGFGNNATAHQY

As usually defined, the inhibition is the change of the read-out against control, counted positive when it falls. As to `O=C(O)[C@@H]1CSc2c(-c3ccc(Br)cc3)c(Cc3cccc4ccccc34)cc(=O)n21`, the inhibition result in the test on Escherichia coli [1], in the test on Escherichia coli [4], with Escherichia coli [5] and with Escherichia coli [10] was “inactive” throughout. The inhibition result in the test with Escherichia coli [2], in the test with Escherichia coli [3], with Escherichia coli [6], in the test on Escherichia coli [8] and in the test with Escherichia coli [9] was “Active” throughout. In the test with Escherichia coli [7], the outcome was inactive. Besides, in the test on Escherichia coli [11], the inhibition at 100 µM amounted to 50%.

Consider `O=C(O)[C@@H]1CSc2c(-c3ccc(F)c(F)c3)c(Cc3ccc4ccccc4c3)cc(=O)n21`, for which the inhibition entry (in the test on Escherichia coli [12]; in the test on Escherichia coli [1]; in the test on Escherichia coli [2]; in [13]; in the test on Escherichia coli [14]; with Escherichia coli [3]) was “Active” in each case. Also, the inhibition result (in [15]; with Escherichia coli [16]; with Escherichia coli [17]; in the test on Escherichia coli [6]; in the test with Escherichia coli [8]; with Escherichia coli [9]) was “Active” in each case. Moreover, the inhibition result in the test on Escherichia coli [5] and in the test on Escherichia coli [10] was “inactive” throughout. In addition, in the test on Escherichia coli [18], the inhibition at 50 µM came to 92%. The result with Escherichia coli [7] was inactive. Further, in the test with Escherichia coli [11], the inhibition at 100 µM amounted to 50%.

As for `O=C(O)[C@@H]1CSc2c(-c3cccc(C(F)(F)F)c3)c(Cc3cccc4ccccc34)cc(=O)n21`, the inhibition entry (with Escherichia coli [2]; in [13]; in the test on Escherichia coli [14]; in test [20]; with Escherichia coli [4]; in test [15]) was “Active” each time. Also, the inhibition entry in the test with Escherichia coli [16], in the test with Escherichia coli [17], in the test with Escherichia coli [6], in the test with Escherichia coli [9] and in the test on Escherichia coli [22] was “Active” in each case. Also, the inhibition at 50 µM was 50% in the test on Escherichia coli [19] and 99% in the test on Escherichia coli [18]. Further, in the test with Escherichia coli [21], the “fold change (FC)” value stood at 10. The inhibition result with Escherichia coli [5] and in the test on Escherichia coli [10] was “inactive” in each case. Besides, the outcome in the test on Escherichia coli [7] was inactive. In addition, in the test with Escherichia coli [11], the inhibition at 100 µM is 90%.

`O=C(O)[C@@H]1CSc2c(C3CC3)c(Cc3cccc4ccccc34)cc(=O)n21`: the inhibition entry in the test on Escherichia coli [2], with Escherichia coli [5], in the test with Escherichia coli [23], in the test with Escherichia coli [24] and in the test with Escherichia coli [10] was “inactive” each time. For the same compound, the inhibition at 50 µM with Escherichia coli [18] is 38%. In the test with Escherichia coli [7], the result was inactive.
